Assay outcomes as filed in PubChem BioAssay.
An excerpt weighted towards active compounds, which were near 5.5% of everything screened.
PostGolgi yeast: phenotypic screen on post-Golgi transport, primary screen | post-Golgi transport phenotypic cell assay | inhibition, % at 10 µM | 98,000 compounds, 0.9% hits;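 further: yeast cells grown in 1536-well plates; yeast grown about 18 h at 30C before absorbance read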
PLAP act: PLAP enzyme activators, biochemical, luminescence, HTS | activation fold at 20 µM | 96,000 compounds, 1.2% hits | AID 696, 2007 | purified PLAP enzyme, luminescent substrate read-out; hits give high values | Alkaline phosphatase, placental type (Homo sapiens), P05187; in the data active means activation fold above about 2
E coli WT exp: growth inhibitors of wild-type E. coli, primary screen, strain BW25113, expanded library, OD600. OD600 absorbance. 98,000 compounds, 0.15% hits. growth inhibition, % at 100 µM. AID 710, 2007;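 active means growth inhibition above about 50% at one test dose, limit read from the data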;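 further: growth measured after 20 h incubation at 37 °C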
PostGolgi ctrl: growth inhibition of yeast control strain, primary screen, counter-screen for post-Golgi transport modulator project | AID 738, 2007 | efflux-deficient yeast background strain, growth absorbance A615, 16 h | inhibition, % at 10 µM | 98,000 compounds, 5% hits
Ecoli tolC: growth inhibitors of E. coli tolC mutant, primary screen, strain BW25113 ΔtolC::kan, 384-well | OD615 | growth inhibition, % at 10 µM (by protocol) | 65,000 compounds, 2.2% hits | AID 573, 2007;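 active means growth inhibition at or above a cutoff equal to the mean over every tested compound plus 3 SD, cut at about 60% in these data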;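 further: growth measured after 20 h incubation at 37 °C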
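Doses: one dose of 10 µM final / Material: E. coli BW25113 ΔtolC::kan, tolC deletion mutant strain / Buffer or medium: LB with kanamycin 50 µg/mL / Evaluation: percent growth inhibition / Detection: optical density read at 615 nm / Incubation: 37 °C, 20 h exposure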
HePTP inh: inhibitors of human HePTP phosphatase, primary screen, biochemical, absorbance, leukemia target | Tyrosine-protein phosphatase non-receptor type 7 (Homo sapiens), P35236 | recombinant HePTP phosphatase activity, OD absorbance | inhibition, % at 20 µM | 110,000 compounds, 0.64% hits; in the data active means inhibition above about 50%;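 further: plate controls were vehicle for no effect and reference inhibitor for full effect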
Target sequence (P35236 whole entry, looked up): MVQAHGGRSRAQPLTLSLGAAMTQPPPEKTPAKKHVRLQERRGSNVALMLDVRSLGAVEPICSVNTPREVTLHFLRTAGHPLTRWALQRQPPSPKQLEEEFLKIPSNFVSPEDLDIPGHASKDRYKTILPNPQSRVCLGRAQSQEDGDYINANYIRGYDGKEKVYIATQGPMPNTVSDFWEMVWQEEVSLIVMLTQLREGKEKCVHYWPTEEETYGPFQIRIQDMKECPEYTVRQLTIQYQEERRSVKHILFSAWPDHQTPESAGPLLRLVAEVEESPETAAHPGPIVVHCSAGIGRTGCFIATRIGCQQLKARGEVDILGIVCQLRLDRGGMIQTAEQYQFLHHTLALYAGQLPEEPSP
Active calls of the source: *. Unless noted, no stated cut-off is given here; in the data, active means inhibition above about 30%; inactive means the rest.

CCOC(=O)CNC(=O)c1sc(NC(=O)c2ccccc2F)nc1C was read as PostGolgi yeast -0.2, PLAP act 1.1, E coli WT exp -5.0, PostGolgi ctrl 8.3, Ecoli tolC -5.2 and HePTP inh 4.0.
`C/C(CC(=O)Nc1ccccc1C(N)=O)=N\NC(=O)c1ccoc1C` gave HePTP inh 0.2.
Screening COC(=O)C(CCCCNC(=O)OCc1ccccc1)NC(=O)CN (stereo unspecified) returned PostGolgi yeast 32.1*, PLAP act 1, E coli WT exp 1.0, PostGolgi ctrl 7.2, Ecoli tolC -5.3 and HePTP inh 9.7.
COC(=O)c1ccc(CSc2ccc3nnc(-c4cccc(F)c4)n3n2)o1 was read as PostGolgi yeast -5.5, PLAP act 1.1, E coli WT exp -5.0, PostGolgi ctrl 41.1*, Ecoli tolC 24.3 and HePTP inh -15.7.
CN(C)CCC(=O)c1cccs1 was read as HePTP inh 11.3.
Screening O=S(=O)(N/N=C1/CC(c2ccccc2)Oc2ccccc21)c1ccc(Br)cc1 (stereo unspecified) returned PostGolgi yeast -4.9, PLAP act 1.5, E coli WT exp 3.0 and PostGolgi ctrl 38.4*.
`c1ccc2c(c1)CCN(c1nc3ccccc3n3cnnc13)C2` gave PostGolgi yeast -4.7, PLAP act 1.5, E coli WT exp -4.0, PostGolgi ctrl 43.5*, Ecoli tolC 13.7 and HePTP inh 3.2.
For O=C(O)/C=C/c1ccc(N2Cc3ccccc3C2)cc1 the results were HePTP inh 1.8.
Screening C=CCSc1nnc(-c2ccncc2)n1-c1ccc(OCC)cc1 returned PostGolgi yeast 4.6, PLAP act 1, E coli WT exp 0.0, PostGolgi ctrl 31.4*, Ecoli tolC 12.3 and HePTP inh 6.2.
Cc1ccc(C(=O)Nc2ccccc2Oc2ccccc2)cc1[N+](=O)[O-] was read as PostGolgi yeast -9.1, PLAP act 0.6, E coli WT exp -26.0 and PostGolgi ctrl 33.9*.
For COC(=O)c1cc2c(-c3ccccc3)cc3ccccn3c-2c1C(=O)OC the results were PostGolgi yeast 5.5, PLAP act 0.8, E coli WT exp -14.0 and PostGolgi ctrl 42.6*.
`Cn1c(-c2ccccc2)cc2c3no[n+]([O-])c3ccc21` gave PostGolgi yeast 74.2*, PLAP act 1, E coli WT exp 2.0, PostGolgi ctrl 94.3*, Ecoli tolC 95.1* and HePTP inh 5.0.
Screening CCC(C)(C)n1nnnc1C(c1cc2cc(OC)ccc2[nH]c1=O)N1CCc2ccccc21 (stereo unspecified) returned PostGolgi yeast -9.9, PLAP act 1.6, E coli WT exp -5.0, PostGolgi ctrl 6.8, Ecoli tolC 37.4 and HePTP inh -1.0.
`CCOC(=O)/C(=C/c1cc2ccccc2n1C)[N+](=O)[O-]` gave HePTP inh 0.6.
Screening CCCCC1CCC(c2nc(-c3cccnc3)no2)CC1 (stereo unspecified) returned PostGolgi yeast -0.6, PLAP act 1.3, E coli WT exp 5.0, PostGolgi ctrl 9.4, Ecoli tolC 19.5 and HePTP inh -2.5.
For O=C1NC(=S)N(c2ccc(F)cc2)C(=O)/C1=C/c1ccc(F)cc1 the results were HePTP inh -4.3.
Screening Cc1ccccc1N1CCN(C(=S)c2ccc(OCc3ccccc3)cc2)CC1 returned HePTP inh -11.7.
Screening CC(=NCc1ccco1)c1c(O)n(C2CCCCC2)c(=O)[nH]c1=O returned PostGolgi yeast 17.9, PLAP act 1.6, E coli WT exp -6.0, PostGolgi ctrl 44.2*, Ecoli tolC 11.0 and HePTP inh 11.5.
CC(C)(C)c1cnnn1-c1ccc(-c2csc(N)n2)cc1 was read as PostGolgi yeast 21.4, PLAP act 1.1, E coli WT exp 5.0, PostGolgi ctrl 45.9*, Ecoli tolC -5.2 and HePTP inh 5.0.
For COc1ccc(N2CCN(C(CNC(=O)C3CCCCC3)c3cccnc3)CC2)cc1 (stereo unspecified) the results were PostGolgi yeast 3.2, PLAP act 1.2, E coli WT exp 2.0, PostGolgi ctrl 35.0*, Ecoli tolC -8.5 and HePTP inh 5.8.
Screening CCOC(=O)CNC(=O)c1sc(NC(=O)c2cccc(F)c2)nc1C returned PostGolgi yeast -2.2, PLAP act 1.6, E coli WT exp -9.0 and PostGolgi ctrl 34.7*.
`CNC(=O)N(O)C1N(C)C(=O)N(CC(=O)OC)C1(C)C` (stereo unspecified) gave PostGolgi yeast -4.8, PLAP act 1, E coli WT exp 7.0, PostGolgi ctrl -6.8 and Ecoli tolC -14.3.
For Cc1ccc(S(=O)(=O)N(CC(=O)N2CCN(c3ccccc3)CC2)c2ccccc2C)cc1 the results were HePTP inh 3.1.
Screening Cc1cccc(NCN2C(=O)C3C4C=CC(C4)C3C2=O)c1 (stereo unspecified) returned PostGolgi yeast 21.3, PLAP act 1, E coli WT exp 4.0 and PostGolgi ctrl 33.2*.
Screening CCn1c(CNC(=O)COc2ccc(C(C)C)cc2)nnc1SCC(=O)Nc1ccccc1C(C)C returned PostGolgi yeast 2.3, PLAP act 1.7, E coli WT exp -1.0 and PostGolgi ctrl 42.5*.
Screening Cc1ccc(-c2cc(C(=O)N/N=C/c3ccco3)[nH]n2)cc1 returned PostGolgi yeast 2.0, PLAP act 2.2*, E coli WT exp -8.0, PostGolgi ctrl 9.4 and HePTP inh 6.2.
Screening CC(C)(C)C(=O)Nc1cccc(C(=O)Nc2ccc(O)cc2)c1 returned HePTP inh 3.4.
`COc1cccc(C(=O)OCC(=O)Nc2ccccc2N2CCOCC2)c1` gave PostGolgi yeast 3.7, PLAP act 1, E coli WT exp 2.0, PostGolgi ctrl 38.5*, Ecoli tolC 23.7 and HePTP inh -5.1.
Screening O=C(c1cn(-c2ccccc2)nc1-c1cccs1)N1CCOCC1 returned PostGolgi yeast 2.4, PLAP act 1.2, E coli WT exp 9.0 and PostGolgi ctrl -5.1.
Screening Cc1nn(-c2ccccc2)c(C)c1Sc1ccc(Br)cc1 returned HePTP inh -15.1.
For Cc1cccc(C)c1OCCSc1n[nH]c(N)n1 the results were PostGolgi yeast 0.9, PLAP act 2*, E coli WT exp 5.0 and PostGolgi ctrl 8.2.
